The target in experiment [1] is T1, Ectonucleotide pyrophosphatase/phosphodiesterase family member 1 (Homo sapiens) (UniProt P22413).
T1 sequence (whole entry): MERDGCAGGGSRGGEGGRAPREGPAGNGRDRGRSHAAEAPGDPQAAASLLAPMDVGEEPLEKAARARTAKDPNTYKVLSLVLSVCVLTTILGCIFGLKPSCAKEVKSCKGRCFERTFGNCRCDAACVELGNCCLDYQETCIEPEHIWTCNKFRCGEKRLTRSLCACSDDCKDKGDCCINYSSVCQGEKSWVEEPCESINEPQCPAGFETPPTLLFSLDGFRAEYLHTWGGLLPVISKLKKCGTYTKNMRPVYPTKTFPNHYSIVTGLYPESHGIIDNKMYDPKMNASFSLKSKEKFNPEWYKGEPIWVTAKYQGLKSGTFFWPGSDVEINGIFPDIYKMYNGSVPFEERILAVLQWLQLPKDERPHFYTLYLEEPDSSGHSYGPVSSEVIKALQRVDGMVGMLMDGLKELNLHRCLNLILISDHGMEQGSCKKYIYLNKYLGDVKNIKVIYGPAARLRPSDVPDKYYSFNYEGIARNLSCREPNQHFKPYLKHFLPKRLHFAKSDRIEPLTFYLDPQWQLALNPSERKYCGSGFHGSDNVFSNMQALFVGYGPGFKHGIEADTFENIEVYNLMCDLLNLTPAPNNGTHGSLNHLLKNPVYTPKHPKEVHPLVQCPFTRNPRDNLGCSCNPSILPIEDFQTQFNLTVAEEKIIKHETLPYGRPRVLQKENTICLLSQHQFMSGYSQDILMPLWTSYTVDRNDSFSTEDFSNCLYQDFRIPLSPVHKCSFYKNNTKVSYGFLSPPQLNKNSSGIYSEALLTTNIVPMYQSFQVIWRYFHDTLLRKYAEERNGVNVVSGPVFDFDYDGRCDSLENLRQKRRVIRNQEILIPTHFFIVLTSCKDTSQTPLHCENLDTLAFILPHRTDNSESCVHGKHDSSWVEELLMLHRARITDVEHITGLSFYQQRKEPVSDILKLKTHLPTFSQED
In words: Inhibition of NPP1 in human HTB-85 cells assessed as production of p-nitrophenol using pnp-TMP at 100 uM measured after 20 mins by spectrophotometry. It counts as cell-based. A digest of the protocol:
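Intact osteocarcinoma HTB85 (SaOS-2) cells in 24-well plates, 0.5 mL incubation mixture, analogue and pnp-TMP each at 100 μM. After 20 min an aliquot was read for p-nitrophenol at 410 nm. Substrate alone set as 100%. Mean ± SD of three experiments in triplicate.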

Experiment [2] deals with T1, Ectonucleotide pyrophosphatase/phosphodiesterase family member 1 (Homo sapiens). In words: Inhibition of human NPP1 expressed in COS7 cells assessed as production of p-nitrophenol using pnp-TMP as the substrate preincubated at 100 uM for 3 mins before substrate addition measured after 15 mins […]. It is filed as cell-based. The following applies: COS-7. In short, it runs like this:
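Crude extracts of COS-7 cells transiently transfected with human NPP1 or NPP3, preincubated 3 min at 37 °C in 1 mM CaCl2, 140 mM NaCl, 5 mM KCl, 50 mM Tris pH 8.5 with analogue at 100 μM. Reaction started with 100 μM pnp-TMP; p-nitrophenol at 410 nm after 15 min. Activity without analogue set as 100%. Mean ± SD of 3−6 experiments in triplicate.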

Experiment [3] shares this target. In words: Competitive inhibition of human NPP1 expressed in COS7 cells assessed as production of p-nitrophenol using pnp-TMP as the substrate preincubated at 25 to 100 uM for 3 mins before substrate addition measured after 15 mins by Dixon/Cornish Bowden method. It counts as cell-based. Particulars: COS-7. A digest of the protocol: (§1)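 Crude protein extract from COS-7 cells transiently transfected with human NPP1 (sonicated, debris cleared at 300g), preincubated 3 min at 37 °C with inhibitor (0, 25, 50, 100 μM) in 1 mM CaCl2, 140 mM NaCl, 5 mM KCl, 50 mM Tris pH 8.5. pnp-TMP (25, 50, 100 μM) added; p-nitrophenol read at 410 nm after 15 min. Ki,app and inhibition type from Dixon and Cornish-Bowden plots, three independent experiments.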

Experiment [4] concerns the target T2, Ectonucleotide pyrophosphatase/phosphodiesterase family member 1 (Homo sapiens, UniProt P22413).
T2 sequence (P22413 whole entry): T1 sequence (whole entry)
In words: Mixed type inhibition of human NPP1 expressed in COS7 cells assessed as production of p-nitrophenol using pnp-TMP as the substrate preincubated for 3 mins before substrate addition measured after 15 mins by Dixon/Cornish Bowden method. It is filed as cell-based, COS-7. The following applies: read-out: Ki(app). In short, it runs like this:
as §1

Experiment [5] addresses T3, Ectonucleoside triphosphate diphosphohydrolase 8 (Homo sapiens) (UniProt Q5MY95).
T3 sequence (whole entry): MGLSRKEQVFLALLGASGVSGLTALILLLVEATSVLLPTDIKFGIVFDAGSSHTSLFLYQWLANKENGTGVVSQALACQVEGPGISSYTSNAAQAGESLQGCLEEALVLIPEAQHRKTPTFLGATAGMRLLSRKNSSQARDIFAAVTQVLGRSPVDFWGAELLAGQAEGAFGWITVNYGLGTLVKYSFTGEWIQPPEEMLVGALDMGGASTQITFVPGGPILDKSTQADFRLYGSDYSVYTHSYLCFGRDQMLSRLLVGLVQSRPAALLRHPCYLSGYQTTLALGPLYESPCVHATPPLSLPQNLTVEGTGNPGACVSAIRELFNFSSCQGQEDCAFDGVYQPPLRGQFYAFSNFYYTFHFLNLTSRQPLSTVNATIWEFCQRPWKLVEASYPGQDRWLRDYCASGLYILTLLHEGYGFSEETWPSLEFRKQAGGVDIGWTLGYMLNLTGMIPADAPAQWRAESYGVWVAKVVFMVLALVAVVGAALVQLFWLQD
In words: Inhibition of human NTPDase8 assessed as amount of inorganic phosphate released using ATP as the substrate preincubated at 100 uM for 3 mins before substrate addition after 15 mins by malachite green reagent method. A digest of the protocol: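 Crude extracts of COS-7 cells transiently transfected with human NTPDase1, -2, -3 or -8, preincubated 3 min at 37 °C in Tris-Ringer medium pH 7.4 with analogue (final 100 μM). Started with 100 μM ATP, stopped after 15 min with malachite green; released Pi read at 630 nm. ATP alone set as 100%. Mean ± SD of 3−6 experiments in triplicate.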

pKi: −log10 of the molar value. Active and inactive are the calls of the source. The rule behind the calls is not given here.

For the compound `B[P@](=O)(OC[C@H]1O[C@@H](n2cnc3c(N)ncnc32)[C@H](O)[C@@H]1O)OP(=O)(O)CP(=O)(O)O`, the results for the inhibition in experiment [1], in experiment [2] and in experiment [5] were 41%, 80% and < 18%, respectively. Further, in experiment [3], the inhibition (usually the share of the control response that was lost under treatment) is “Active”. The pKi (commonly the negative decadic logarithm of the Ki, by convention in mol/L) in experiment [4] was 5.15.

For the compound `B[P@](=O)(OC[C@H]1O[C@@H](n2cnc3c(N)nc(SC)nc32)[C@H](O)[C@@H]1O)OP(=O)(O)CP(=O)(O)O`, the inhibition in experiment [1] is 90%; in experiment [2], 80%; in experiment [5] it was < 18%. Further, the inhibition result in experiment [3] is “Active”. Further, in experiment [4], the pKi was 4.25.

On to `B[P@@](=O)(OC[C@H]1O[C@@H](n2cnc3c(N)nc(SC)nc32)[C@H](O)[C@@H]1O)OP(=O)(O)C(F)(F)P(=O)(O)O`, for which the inhibition was determined as 90% in experiment [2] and 30% in experiment [5].

In the case of `B[P@@](=O)(OC[C@H]1O[C@@H](n2cnc3c(N)ncnc32)[C@H](O)[C@@H]1O)OP(=O)(O)CP(=O)(O)O`, the inhibition in experiment [1] was 90%; in experiment [2], 90%; in experiment [5], < 18%. Moreover, the inhibition entry in experiment [3] is “Active”. In addition, in experiment [4], the pKi was 6.30.

Consider `CSc1nc(N)c2ncn([C@@H]3O[C@H](COP(=O)(O)C(F)(F)P(=O)(O)O)[C@@H](O)[C@H]3O)c2n1`, for which the inhibition in experiment [1] was 41%; in experiment [2], 90%; in experiment [5] it was < 18%. Moreover, the inhibition entry in experiment [3] was “Active”. Moreover, the pKi in experiment [4] is 4.59.
